Results on two molecules are retold here after ChEMBL document CHEMBL2407079, “Potent DGAT1 Inhibitors in the Benzimidazole Class with a Pyridyl-oxy-cyclohexanecarboxylic Acid Moiety” (ACS Med Chem Lett, 2013).

Data set [1] can be described thus: Volume of distribution at steady state in Sprague-Dawley rat at 1 mg/kg, iv. The data set is classed as ADME, organism-based. Set-up: dose 1 mg/kg, route intravenous. To be noted: in vivo, read-out: Vdss. The method in brief: (§1)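 Sprague–Dawley rats; intravenous dose of 1 mg/kg given as a solution in EtOH/PEG400/water (10:50:40).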
Data set [2] addresses T1, Diacylglycerol O-acyltransferase 1 (Mus musculus, UniProt Q9Z2A7).
T1 sequence (Q9Z2A7 whole entry): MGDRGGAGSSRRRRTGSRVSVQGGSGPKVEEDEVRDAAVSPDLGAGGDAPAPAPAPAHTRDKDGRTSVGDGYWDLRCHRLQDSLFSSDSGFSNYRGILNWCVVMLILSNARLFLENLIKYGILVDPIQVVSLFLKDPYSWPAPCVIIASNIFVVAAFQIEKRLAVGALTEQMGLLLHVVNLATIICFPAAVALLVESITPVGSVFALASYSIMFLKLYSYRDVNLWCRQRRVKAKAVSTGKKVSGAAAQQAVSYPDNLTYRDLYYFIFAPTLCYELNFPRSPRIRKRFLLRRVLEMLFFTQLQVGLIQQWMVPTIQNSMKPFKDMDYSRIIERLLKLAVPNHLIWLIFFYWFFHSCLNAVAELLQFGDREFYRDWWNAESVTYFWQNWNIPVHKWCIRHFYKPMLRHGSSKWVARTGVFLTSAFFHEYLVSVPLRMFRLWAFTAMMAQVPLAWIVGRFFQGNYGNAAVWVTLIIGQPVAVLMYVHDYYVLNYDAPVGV
Kind of data set: Inhibition of mouse DGAT1.

The nature of data set [3]: Half life in Sprague-Dawley rat at 1 mg/kg, iv. Also noted: dose 1 mg/kg, route intravenous. To be noted: in vivo. The data set is classed as ADME, organism-based. The method in brief: as §1
The nature of data set [4]: AUC in Sprague-Dawley rat at 2 mg/kg, po. The data set is classed as ADME, organism-based. Set-up: dose 2 mg/kg, route oral. The note with it: plasma. The method in brief: (§2)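 Sprague–Dawley rats; 1 mg/kg iv and 2 mg/kg p.o., both as solutions in EtOH/PEG400/water (10:50:40). Plasma AUC measured for the parent and, where applicable, for the epimerized metabolite formed in vivo.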

Data set [5] can be described thus: Bioavailability in Sprague-Dawley rat at 1 mg/kg, iv. The data set is classed as ADME, organism-based. To be noted: in vivo. The method in brief: as §1
Data set [6] relates to Rattus norvegicus. Kind of data set: AUC in Sprague-Dawley rat assessed as cis-4-(5-(5-fluoro-1H-benzo[d]imidazol-2-yl)-2,3'-bipyridin-6'-yloxy)cyclohexanecarboxylic acid at 2 mg/kg, po. The note with it: in vivo. Set-up: dose 2 mg/kg, route oral. The class given is ADME, organism-based, Plasma. The method in brief: as §2
Data set [7] deals with T2, Diacylglycerol O-acyltransferase 1 (Homo sapiens, UniProt O75907).
T2 sequence (O75907 whole entry): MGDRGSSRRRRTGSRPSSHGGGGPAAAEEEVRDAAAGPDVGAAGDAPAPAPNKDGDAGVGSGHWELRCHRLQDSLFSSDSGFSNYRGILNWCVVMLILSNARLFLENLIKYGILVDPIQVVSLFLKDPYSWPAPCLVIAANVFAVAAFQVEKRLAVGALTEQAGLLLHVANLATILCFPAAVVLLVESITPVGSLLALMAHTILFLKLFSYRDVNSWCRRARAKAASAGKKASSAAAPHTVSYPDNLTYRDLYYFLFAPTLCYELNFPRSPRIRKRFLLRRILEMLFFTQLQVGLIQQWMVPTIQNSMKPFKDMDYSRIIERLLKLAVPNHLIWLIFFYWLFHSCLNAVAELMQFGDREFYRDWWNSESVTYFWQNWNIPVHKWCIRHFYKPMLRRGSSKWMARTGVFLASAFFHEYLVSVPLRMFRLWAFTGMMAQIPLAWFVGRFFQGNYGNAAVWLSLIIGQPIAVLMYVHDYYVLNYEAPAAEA
The experiment in a line: Inhibition of human DGAT1.

A short description of data set [8]: Clearance in Sprague-Dawley rat at 1 mg/kg, iv. Set-up: dose 1 mg/kg, route intravenous. To be noted: in vivo. The data set is classed as ADME, organism-based. The method in brief:
as §1

The next data set concerns Mus musculus. The experiment in a line: Reduction in triglyceride excursion in mouse at 10 mg/kg, po measured at 18 hrs by lipid tolerance test. The class given is functional. Also noted: scale not given: the % may be the effect or the level left. The method in brief: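 Mouse lipid tolerance test. Oral dose of 10 mg/kg as a suspension in 0.5% methylcellulose; triglyceride reduction read at 18 h.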

Data set [9] can be described thus: Lipophilicity, log D of the compound by HPLC analysis. The class given is physicochemical.
Data set [10] relates to Rattus norvegicus. The experiment in a line: Dose normalized AUC in Sprague-Dawley rat at 1 mg/kg, iv and 2 mg/kg, po. The data set is classed as ADME, organism-based. The note with it: in vivo. The method in brief: as §2

In general, IC50 refers to the concentration at which inhibition is half-maximal. The term half-life denotes the time in which the quantity being followed falls by half. As usually defined, the AUC is concentration integrated over time. Usually bioavailability stands for the share of a dose that reaches the circulation, judged against a reference dose that is usually intravenous. As usually defined, the clearance is the rate of elimination divided by the concentration. As for `O=C(O)[C@H]1CC[C@H](Oc2ccc(-c3ccc(-c4nc5ccc(F)cc5[nH]4)cn3)cn2)CC1`, the Vd in data set [1] amounted to 0.46 L/kg. Moreover, the IC50 in data set [2] was 8.1 nM; in data set [7], 2.5 nM. The half-life in data set [3] is 51.6 min. For the same molecule, the AUC in [4] is 4.47 µM·h; with Rattus norvegicus [6] it was 0.48 µM·h. Besides, the bioavailability in [5] was 24%. The clearance in data set [8] turned out to be 4.2 mL/min/kg.
In general, logD refers to the decadic logarithm of the distribution of all forms, ionised or not, between an organic phase and buffer at a given pH. `O=C(O)[C@H]1CC[C@@H](Oc2ccc(-c3ccc(-c4nc5ccc(Cl)cc5[nH]4)cn3)cn2)CC1`: the Vd in data set [1] is 0.34 L/kg. Moreover, the IC50 worked out at 3.7 nM in data set [2] and 2.1 nM in data set [7]. Besides, the half-life in [3] was 222 min. Moreover, in the data set with Mus musculus, the Activity was 144%. In [9], this molecule returned a logD of 1.42. This molecule had a bioavailability in data set [5] of 19%. The molecule further returned an AUC/dose in the data set with Rattus norvegicus [10] of 2.4 µM·h/mg/kg. The same molecule displayed a clearance in [8] of 3 mL/min/kg.
